Data set [1] can be described thus: Volume of distribution at steady state in CD-1 mouse at 2 mg/kg, iv. The data set is classed as ADME, organism-based. The conditions noted are these: in vivo, read-out: Vdss. An outline of the steps:
(§1)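 Plasma PK in CD-1 mice after single i.v. (2 mg/kg) or p.o. (10 mg/kg) dosing. Parameters come from non-compartmental analysis. Bioavailability = (AUC_po×Dose_iv)/(AUC_iv×Dose_po)×100%. Terminal t1/2 is taken from ≥3 points in the terminal phase.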

The nature of data set [2]: AUC(0 to t) in CD-1 mouse at 2 mg/kg, iv. The format is ADME, organism-based. Further details: dose 2 mg/kg. The conditions noted are these: in vivo. A digest of the protocol:
as §1

Data set [3] can be described thus: Oral bioavailability in CD-1 mouse at 10 mg/kg. The format is ADME, organism-based. The following applies: in vivo. A digest of the protocol: as §1
In the next data set the test system is BXPC-3. The experiment in a line: Cytotoxicity against human BXPC-3 cells assessed as inhibition of cell growth incubated for overnight in glucose-containing medium followed by compound addition and measured after 7 days by MTT assay. The data set is classed as functional, cell-based. The conditions noted are these: BXPC-3, 168 h. A digest of the protocol:
(§2)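 7-day MTT in glucose medium (RPMI 1640 + 10% FBS). Seeding is 200 cells/well for MIA PaCa-2 and 300 cells/well for BxPC-3, overnight at 37 °C, 5% CO2, before compound. MTT 3 mg/mL is added for 4 h, then DMSO, and absorbance is read at 570 nm. IC50 is by nonlinear regression; ≥3 independent experiments.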
(Tetrazolium dyes change colour on reduction, which living cells bring about.)

The nature of data set [4]: Toxicity in C57BL/6 mouse allografted with mouse Panc02 cells assessed as drug tolerability at 10 mg/kg, po administered once a day for 28 days. The format is organism-based. The following applies: in vivo, 672 h, time 28 day.
Data set [5] in a line: Metabolic stability in human liver microsomes assessed as half life at 10 uM measured up to 60 mins in presence of NADPH by LC-MS/MS analysis. The data set is classed as ADME, Microsome. The conditions noted are these: liver microsomes. For orientation: Liver microsomes are vesicles of endoplasmic reticulum, rich in cytochrome P450 enzymes.
Data set [6] deals with MIA PaCa-2. In words: Cytotoxicity against human MIA PaCa-2 cells assessed as inhibition of cell growth incubated for overnight in galactose-containing medium followed by compound addition and measured after 3 days by MTT assay. The format is functional, cell-based. The conditions noted are these: MIA PaCa-2, 72 h. An outline of the steps: (§3)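 MIA PaCa-2 3-day MTT in glucose medium (RPMI 1640 + 10% FBS) or galactose medium (glucose-free RPMI + 10 mM galactose + 10% FBS). Galactose wells are seeded at 8000 cells/well. MTT read-out is at 570 nm after DMSO solubilization. IC50 is by nonlinear regression; ≥3 independent experiments.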

A short description of data set [7]: AUC (0 to infinity) in CD-1 mouse at 10 mg/kg, po. The format is ADME, organism-based. Further details: route oral, time infinity, dose 10 mg/kg. The following applies: in vivo. An outline of the steps: as §1
The nature of data set [8]: Clearance in CD-1 mouse at 10 mg/kg, po. The format is ADME, organism-based. The following applies: in vivo. An outline of the steps:
as §1

Data set [9] is described as follows: Inhibition of oxidative phosphorylation in human MIA PaCa-2 cells assessed as reduction in ATP production incubated for 24 hrs in glucose-containing medium by celltiter-glo luminescence cell viability assay. The following applies: MIA PaCa-2, 24 h. The format is functional, cell-based. An outline of the steps: (§4)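 MIA PaCa-2 cells are seeded at 10000 cells/well in glucose RPMI + 10% FBS or in glucose-free RPMI + 10 mM galactose + 10% FBS. Total ATP is measured by CellTiter-Glo luminescence 24 h after compound. IC50 is by nonlinear regression; ≥3 independent experiments.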
(In general: Cellular ATP, detected with luciferase, serves as a proxy for viable cell number.)

Data set [10] can be described thus: Terminal elimination half life in CD-1 mouse at 10 mg/kg, po. The data set is classed as ADME, organism-based. The following applies: in vivo, read-out: LambdaZ (converted). A digest of the protocol: as §1
Data set [11] in a line: Terminal elimination half life in CD-1 mouse at 2 mg/kg, iv. The data set is classed as ADME, organism-based. The following applies: in vivo, read-out: LambdaZ (converted). An outline of the steps: as §1
Data set [12] in a line: Inhibition of oxidative phosphorylation complex I in human MIA PaCa-2 cells assessed as reduction in NAD+/NADH ratio incubated for 48 hrs in glucose-containing medium by NAD/NADH-Glo assay. The data set is classed as cell-based. The conditions noted are these: MIA PaCa-2, 48 h. An outline of the steps:
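MIA PaCa-2 cells at 5×10^3/well are treated next day for 48 h in RPMI 1640 + 10% FBS. After a PBS wash, cells are lysed with bicarbonate buffer/1% DTAB. Lysate is split: NAD+ with 0.4 N HCl at 60 °C for 15 min, NADH heated directly, then neutralized. NAD/NADH-Glo luminescence is read after 30 min. IC50 is by nonlinear regression.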

Data set [13] in a line: Inhibition of oxidative phosphorylation in human MIA PaCa-2 cells assessed as reduction in ATP production incubated for 24 hrs in galactose-containing medium by celltiter-glo luminescence cell viability assay. The data set is classed as functional, cell-based. The conditions noted are these: MIA PaCa-2, 24 h. An outline of the steps:
as §4

A short description of data set [14]: Metabolic stability in mouse liver microsomes assessed as half life at 10 uM measured up to 60 mins in presence of NADPH by LC-MS/MS analysis. The data set is classed as ADME, Microsome. The following applies: liver microsomes.
Data set [15] is described as follows: AUC (0 to infinity) in CD-1 mouse at 2 mg/kg, iv. The data set is classed as ADME, organism-based. Further details: route intravenous, time infinity, dose 2 mg/kg. The following applies: in vivo. An outline of the steps: as §1
A short description of data set [16]: Clearance in CD-1 mouse at 2 mg/kg, iv. The data set is classed as ADME, organism-based. The following applies: in vivo. A digest of the protocol: as §1
The test system of data set [17] is MIA PaCa-2. In words: Cytotoxicity against human MIA PaCa-2 cells assessed as inhibition of cell growth incubated for overnight in glucose-containing medium followed by compound addition and measured after 3 days by MTT assay. The format is functional, cell-based. The following applies: MIA PaCa-2, 72 h. An outline of the steps:
as §3

Data set [18] is described as follows: Initial plasma concentration in CD-1 mouse at 2 mg/kg, iv. The format is ADME, organism-based. A digest of the protocol: as §1
The nature of data set [19]: AUC(0 to t) in CD-1 mouse at 10 mg/kg, po. The data set is classed as ADME, organism-based. Further details: dose 10 mg/kg. The following applies: in vivo. A digest of the protocol: as §1
A short description of data set [20]: Toxicity in C57BL/6 mouse allografted with mouse Panc02 cells assessed as body weight loss at 10 mg/kg, po administered once a day for 28 days and measured twice per week. The following applies: in vivo, 672 h, time 28 day. The format is organism-based. An outline of the steps:
(§5)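 Female C57BL/6 mice, 6-10 weeks old, get 5×10^6 Pan02 cells s.c. in the right flank and are randomized at ~100 mm3 (n = 5/group). Dosing is daily for 28 days. Vehicle is 10% DMSO/50% PG/40% saline, except 15 mg/kg uses 10% DMSO/60% PG/30% saline. Caliper volume (length×width²)/2 and body weight are recorded twice weekly.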

The next data set deals with Panc02. In words: Antitumor activity against Panc02 cells allografted in C57BL/6 mouse syngeneic model assessed as tumor growth inhibition at 10 mg/kg, po administered once daily for 28 days and measured twice per week. The format is functional, organism-based. The following applies: time 28.0 day. An outline of the steps: as §5
Data set [21] is described as follows: Toxicity in C57BL/6 mouse allografted with mouse Panc02 cells assessed as drug tolerability at 15 mg/kg, ip administered once a day for 28 days. The conditions noted are these: in vivo, 672 h, time 28 day. The data set is classed as organism-based.
In data set [22] the test system is MIA PaCa-2. In words: Cytotoxicity against human MIA PaCa-2 cells assessed as inhibition of cell growth incubated for overnight in glucose-containing medium followed by compound addition and measured after 7 days by MTT assay. The data set is classed as functional, cell-based. The conditions noted are these: MIA PaCa-2, 168 h. An outline of the steps: as §2
Data set [23] is described as follows: Toxicity in C57BL/6 mouse allografted with mouse Panc02 cells assessed as body weight loss at 15 mg/kg, ip administered once a day for 28 days and measured twice per week. The format is organism-based. The conditions noted are these: in vivo, 672 h, time 28 day. An outline of the steps:
as §5

The structures appear in SMILES notation. The source made the active and inactive calls. The calls are words filed in the database; no cut-off is given here.

Turning to `CC(C)S(=O)(=O)c1ccc(S(=O)(=O)N2CCC[C@@H](C(=O)N3CCC(F)(F)CC3)C2)cc1`, the Vd in data set [1] is 5.2 L/kg. The AUC(0-t) – broadly, exposure summed from dosing to a finite time, without extrapolation to infinity – is 0.65 µM·h in [2] and 0.368 µM·h in [19]. In [3], this compound gave an F of 11.3%. Also, the IC50 (in general, the midpoint of a concentration-inhibition curve) with BXPC-3 was 50 nM; with MIA PaCa-2 [6], 9.1 nM; in data set [9], over 3000 nM; in data set [12], 3.6 nM; in data set [13] it was 11 nM; in the data set on MIA PaCa-2 [17] it was over 3000 nM. Also, the Activity result in data set [4] and in data set [20] was “Non-Toxic” throughout. Moreover, the half-life at 10 µM in data set [5] and in [14] was over 1 h throughout. The results for the AUC(0-inf) in [7] and in data set [15] were 0.417 µM·h and 0.657 µM·h, respectively. Further, the CL/F (as a rule, the apparent clearance, not corrected for the fraction that reaches the circulation) in [8] was determined as 835 mL/min/kg. In addition, the half-life in data set [10] was 3.06 h; in data set [11], 1.42 h. Besides, in data set [16], the clearance (in general, the volume of plasma or blood freed of the substance per unit of time) came to 106 mL/min/kg. The compound further returned a C0 in [18] of 354 ng/mL. Besides, the outcome with Panc02 was Active.
`O=C([C@@H]1CCCN(S(=O)(=O)c2ccc(S(=O)(=O)N3CC[C@@H](O)C3)cc2)C1)N1CCC(F)(F)CC1`: the IC50 with BXPC-3 is 330 nM; with MIA PaCa-2 [22], 210 nM; in the data set on MIA PaCa-2 [6] it was 135 nM; in data set [9], over 3000 nM; in data set [13], 123 nM; with MIA PaCa-2 [17], over 3000 nM. For the same compound, the Activity entry in [21] and in data set [23] was “Non-Toxic” each time. Further, the values for the half-life at 10 µM in data set [5] and in [14] were 0.517 h and 0.437 h, respectively.
